Assay results collected from several papers.
Each line is one published result; the experiments were not run side by side.
Target: Sodium-dependent noradrenaline transporter (SLC6A2, Homo sapiens, UniProt P23975)

`COc1ccc(C(CN(C)C)C2(O)CCCCC2)cc1` (stereo not drawn) gave an inhibition of 28.8% (transporter uptake; inhibitor; HEK293; 1 µM).
`Cc1noc([C@H]2C[C@@H](c3ccc(C(F)(F)F)cc3)CN(C(=O)N3CCS(=O)(=O)C3)C2)n1` gave an inhibition of -20.2% (cell-free assay; 10 µM).
For `COc1ccc(S(=O)(=O)N2CCCCC2)cc1C`, the inhibition was < 30% (ligand displacement; radioligand; 10 µM).
The inhibition of `O=C(Nc1cccnn1)N1CCN([C@@H]2CCOc3cc(C(F)(F)F)ccc32)CC1` is reported as 15% (ligand displacement; 20 µM).
For `CN(CCN1CCC(OC(=O)Nc2ccccc2-c2ccccc2)CC1)C(=O)c1ccc(CN2CCC(C(N)=O)CC2)cc1`, the inhibition was 1% (ligand displacement; radioligand; 1 µM).
The inhibition of `CS(=O)(=O)N1CCCC(NC(=O)[C@H](CCC2CCCCC2)NC(=O)c2ccc(CNC(=O)c3cnc4ccccn34)cc2)C1` (stereo partly drawn) is reported as 3% (cell-free assay; 10 µM).
`COCc1c(-c2cc3cc(C)cc(OC)c3s2)c2c(N)ncnn2c1CN1CCNC(=O)C1` has an inhibition of 47% (ligand displacement; radioligand; 10 µM).
With `Fc1ccc(C(OCCN2CCN(CCCc3ccccc3)CC2)c2ccc(F)cc2)cc1` the inhibition was 89.9% (transporter uptake; inhibitor; HEK293; 1 µM).
`Clc1ccc2c(C3CCN(CCc4c[nH]c5ccccc45)CC3)c[nH]c2c1` gave an inhibition of 90% (ligand displacement; radioligand; 10 µM).
The inhibition of `CC(C)(C)c1ccc(C(=O)Nc2cc(Cl)c(-c3ccccc3)cc2C(=O)O)cc1` is reported as 91% (ligand displacement; radioligand; 10 µM).
The inhibition of `CC(C)N1CCC[C@H]1CNC(=O)c1cn(C2CCCC2)c(=O)c2c1c1ccccc1n2C` is reported as 28% (ligand displacement; radioligand; 10 µM).
With `CCN(CC)CCCC[C@H](NC(=O)[C@H](CC(C)C)NC(=O)[C@H](C)NC(=O)[C@H](Cc1ccccc1)NC(=O)c1ccc(C(C)(C)C)cc1)C(=O)N[C@@H](CO)C(=O)OC` the inhibition was -13% (ligand displacement; radioligand; 10 µM).
